Key:
[1] = molecular target: Cyclin-dependent kinase 2/cyclin E1 (Homo sapiens, UniProt P24941); assay: Inhibition of His-tagged CDK2/Cyclin-E1 (unknown origin) expressed in baculovirus infected Sf9 insect cells using histone H1 as substrate measured in presence of [gamma-33P]ATP; format: cell-based
[2] = Antiproliferative activity against human OCI-Ly2 cells measured after 72 hrs by calcein AM dye-based fluorescence assay; format: functional
In short: (§1)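 Cells exposed in triplicate to six concentrations for 72 h; calcein AM added for 1 h, live-cell fluorescence read at 485/538 nm (ex/em). GI50 taken from dose-response curves.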

HT = assay: Antiproliferative activity against human HT cells measured after 72 hrs by calcein AM dye-based fluorescence assay; format: functional; in short: as §1
[3] = Antiproliferative activity against human Mino cells measured after 72 hrs by calcein AM dye-based fluorescence assay; format: functional; in short: as §1
CDK9/cyclin T1 = CDK9/cyclin T1 (Homo sapiens, UniProt P50750); assay: Inhibition of recombinant human N-terminal GST-His6-fused CDK9 (M1 to F372 residues)/N-terminal His6-tagged cyclin T1 (M1 to K726 residues) expressed in baculovirus infected Sf9 insect cells using (YSPTSPS)2KK as substrate measured in presence of [gamma-33P]ATP
Chain of CDK9/cyclin T1 (O60563 whole entry, the tested form may be a part): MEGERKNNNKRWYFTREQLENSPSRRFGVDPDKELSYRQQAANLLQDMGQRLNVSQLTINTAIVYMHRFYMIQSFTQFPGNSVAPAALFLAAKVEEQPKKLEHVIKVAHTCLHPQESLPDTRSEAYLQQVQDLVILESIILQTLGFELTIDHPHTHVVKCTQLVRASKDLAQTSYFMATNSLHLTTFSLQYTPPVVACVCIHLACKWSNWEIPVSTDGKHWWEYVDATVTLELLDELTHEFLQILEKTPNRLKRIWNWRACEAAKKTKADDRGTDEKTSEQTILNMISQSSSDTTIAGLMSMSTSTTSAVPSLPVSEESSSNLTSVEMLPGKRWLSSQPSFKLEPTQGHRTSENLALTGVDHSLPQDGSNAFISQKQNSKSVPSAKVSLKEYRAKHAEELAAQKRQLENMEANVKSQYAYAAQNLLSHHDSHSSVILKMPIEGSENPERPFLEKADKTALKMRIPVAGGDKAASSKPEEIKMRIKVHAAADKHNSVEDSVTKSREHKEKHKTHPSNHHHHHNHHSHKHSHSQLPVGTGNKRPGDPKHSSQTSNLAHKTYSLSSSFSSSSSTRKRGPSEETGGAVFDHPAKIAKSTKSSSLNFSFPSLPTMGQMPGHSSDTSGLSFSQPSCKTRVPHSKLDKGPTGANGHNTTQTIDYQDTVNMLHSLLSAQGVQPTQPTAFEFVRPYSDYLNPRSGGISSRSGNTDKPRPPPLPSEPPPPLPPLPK
Chain of CDK9/cyclin T1 (P50750 whole entry, the tested form may be a part): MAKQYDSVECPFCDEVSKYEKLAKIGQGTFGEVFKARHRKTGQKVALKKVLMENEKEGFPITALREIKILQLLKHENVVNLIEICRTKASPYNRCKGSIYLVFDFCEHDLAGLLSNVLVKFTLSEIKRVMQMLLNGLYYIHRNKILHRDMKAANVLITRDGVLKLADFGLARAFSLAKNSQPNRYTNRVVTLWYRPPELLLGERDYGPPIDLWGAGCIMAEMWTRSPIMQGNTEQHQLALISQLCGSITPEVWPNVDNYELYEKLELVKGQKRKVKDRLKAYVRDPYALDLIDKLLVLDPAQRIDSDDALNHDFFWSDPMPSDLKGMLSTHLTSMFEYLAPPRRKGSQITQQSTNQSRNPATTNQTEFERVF

[4] = molecular target: Cyclin-dependent kinase 4/cyclin D1 (Homo sapiens, UniProt P11802); assay: Inhibition of recombinant human N-terminal GST-fused CDK4 (S4 to E303 residues)/cyclin D1 (Q4 to I295 residues) expressed in baculovirus infected Sf9 insect cells using RPPTLSPIPHIPR as substrate measured in presence of [gamma-33P]ATP
Chain of Cyclin-dependent kinase 4/cyclin D1 (P11802 whole entry, the tested form may be a part): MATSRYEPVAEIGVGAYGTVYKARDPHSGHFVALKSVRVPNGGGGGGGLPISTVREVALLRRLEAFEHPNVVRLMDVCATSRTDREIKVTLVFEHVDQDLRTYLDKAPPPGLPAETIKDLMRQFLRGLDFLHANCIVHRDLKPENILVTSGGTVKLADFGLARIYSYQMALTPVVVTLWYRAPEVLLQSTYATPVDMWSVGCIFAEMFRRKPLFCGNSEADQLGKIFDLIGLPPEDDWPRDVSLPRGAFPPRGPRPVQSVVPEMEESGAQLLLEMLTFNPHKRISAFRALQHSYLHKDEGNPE
Chain of Cyclin-dependent kinase 4/cyclin D1 (P24385 whole entry, further chain, the tested form may be a part): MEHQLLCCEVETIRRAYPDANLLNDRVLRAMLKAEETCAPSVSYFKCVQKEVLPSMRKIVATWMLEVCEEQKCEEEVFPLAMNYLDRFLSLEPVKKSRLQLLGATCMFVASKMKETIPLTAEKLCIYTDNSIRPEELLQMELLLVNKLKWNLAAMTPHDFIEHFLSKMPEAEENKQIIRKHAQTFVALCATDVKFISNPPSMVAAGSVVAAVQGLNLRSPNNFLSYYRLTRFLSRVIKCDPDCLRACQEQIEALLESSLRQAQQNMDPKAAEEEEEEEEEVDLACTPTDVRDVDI
In short: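 CDK/cyclin complexes tested in triplicate at minimum; IC50 values reported from those replicate determinations.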

| SMILES | IC50 [1] [nM] | IC50 (CDK9/cyclin T1) [nM] | IC50 [4] [nM] | GI50 [2] [nM] | GI50 (HT) [nM] | GI50 [3] [nM] |
| --- | --- | --- | --- | --- | --- | --- |
| CSc1nc(NCc2ccc(-c3ccccn3)cc2)c2[nH]nc(C(C)C)c2n1 | – | – | – | 1210 | 783 | 1050 |
| CC(C)c1n[nH]c2c(NCc3ccc(-c4ccccn4)cc3)nc(SCC(O)CN3CCNCC3)nc12 (configuration not stated) | 171 | – | – | 435 | 332 | 767 |
| CC(C)c1n[nH]c2c(NCc3ccc(-c4ccccn4)cc3)nc(SCC(O)CN3CCOCC3)nc12 (configuration not stated) | 156 | – | – | 200 | 200 | 243 |
| CC(C)c1n[nH]c2c(NCc3ccc(-c4ccccn4)cc3)nc(SC(CO)C(C)C)nc12 (configuration not stated) | 77 | – | – | 1000 | 980 | 1310 |
| CC[C@H](CO)Nc1nc(NCc2ccc(-c3ccccn3)cc2)c2ncn(C(C)C)c2n1 | – | 272 | 26100 | 307 | 263 | 202 |
| CC(C)c1n[nH]c2c(NCc3ccc(-c4ccccn4)cc3)nc(SC3CCCCC3N)nc12 (configuration not stated) | 52 | – | – | 136 | 139 | 157 |
| C=CC(=O)N1CCC[C@@H](n2nc(-c3ccc(Oc4ccccc4)cc3)c3c(N)ncnc32)C1 [IBRUTINIB] | – | – | – | 18900 | 15900 | 10700 |
| C=CCSc1nc(NCc2ccc(-c3ccccn3)cc2)c2[nH]nc(C(C)C)c2n1 | 100 | – | – | 858 | 1000 | 923 |
| CC(C)c1n[nH]c2c(NCc3ccc(-c4ccccn4)cc3)nc(SC3CCCCC3O)nc12 (configuration not stated) | 134 | – | – | 680 | 636 | 530 |
| CCC(O)CSc1nc(NCc2ccc(-c3ccccn3)cc2)c2[nH]nc(C(C)C)c2n1 (configuration not stated) | 39 | – | – | 280 | 273 | 427 |
| CC(C)c1n[nH]c2c(NCc3ccc(-c4ccccn4)cc3)nc(SCCn3ccnc3)nc12 | 32 | – | – | 145 | 155 | 135 |
| CC(C)c1n[nH]c2c(NCc3ccc(-c4ccccn4)cc3)nc(SC3CCCC3O)nc12 (configuration not stated) | 52 | – | – | 373 | 567 | 450 |
| CC(C)c1n[nH]c2c(NCc3ccc(-c4ccccn4)cc3)nc(SCC(O)CN)nc12 (racemic) | 31 | – | – | 55 | 55 | 64 |
| CSCCSc1nc(NCc2ccc(-c3ccccn3)cc2)c2[nH]nc(C(C)C)c2n1 | 138 | – | – | 668 | 975 | 773 |
| COCSc1nc(NCc2ccc(-c3ccccn3)cc2)c2[nH]nc(C(C)C)c2n1 | 59 | – | – | 285 | 340 | 243 |
| CCC(CO)Sc1nc(NCc2ccc(-c3ccccn3)cc2)c2[nH]nc(C(C)C)c2n1 (configuration not stated) | 150 | – | – | 181 | 255 | 119 |
| CC(C)c1n[nH]c2c(NCc3ccc(-c4ccccn4)cc3)nc(S)nc12 | 558 | – | – | 3240 | 2760 | 2180 |
| CC(C)c1n[nH]c2c(NCc3ccc(-c4ccccn4)cc3)nc(SCCCN(C)C)nc12 | 99 | – | – | 109 | 105 | 76 |
| CC(=O)NCCSc1nc(NCc2ccc(-c3ccccn3)cc2)c2[nH]nc(C(C)C)c2n1 | 41 | – | – | 54 | 71 | 42 |
| CC(C)c1n[nH]c2c(NCc3ccc(-c4ccccn4)cc3)nc(SCCN(C)C)nc12 | 77 | – | – | 61 | 54 | 93 |
| CC(C)c1n[nH]c2c(NCc3ccc(-c4ccccn4)cc3)nc(SCC(O)C(F)(F)F)nc12 (configuration not stated) | 132 | – | – | 585 | 690 | 641 |

Continued, in another order:

| IC50 [1] [nM] | IC50 (CDK9/cyclin T1) [nM] | IC50 [4] [nM] | SMILES | GI50 [2] [nM] | GI50 (HT) [nM] | GI50 [3] [nM] |
| --- | --- | --- | --- | --- | --- | --- |
| 13 | – | – | CNCCSc1nc(NCc2ccc(-c3ccccn3)cc2)c2[nH]nc(C(C)C)c2n1 | 92 | 56 | 40 |
| 12 | – | – | CC(C)c1n[nH]c2c(NCc3ccc(-c4ccccn4)cc3)nc(SCC(N)CN)nc12 (configuration not stated) | 780 | 480 | 770 |
| 12 | – | – | CC(O)CSc1nc(NCc2ccc(-c3ccccn3)cc2)c2[nH]nc(C(C)C)c2n1 (configuration not stated) | 152 | 62 | 81 |
| 20 | – | – | CC(C)c1n[nH]c2c(NCc3ccc(-c4ccccn4)cc3)nc(SCC(C)(C)N)nc12 | 100 | 85 | 64 |
| 21 | – | – | CC(C)c1n[nH]c2c(NCc3ccc(-c4ccccn4)cc3)nc(SCCCO)nc12 | 102 | 109 | 89 |
| 19 | – | – | CC(C)c1n[nH]c2c(NCc3ccc(-c4ccccn4)cc3)nc(SCC3CNC(=O)O3)nc12 (configuration not stated) | 53 | 80 | 69 |
| 22 | – | – | CC(C)c1n[nH]c2c(NCc3ccc(-c4ccccn4)cc3)nc(SCCCN)nc12 | 151 | 120 | 156 |
| 10 | – | – | CC(C)c1n[nH]c2c(NCc3ccc(-c4ccccn4)cc3)nc(SCC(O)CO)nc12 (configuration not stated) | 22 | 21 | 10 |
| 3 | – | – | CC(C)c1n[nH]c2c(NCc3ccc(-c4ccccn4)cc3)nc(SCCO)nc12 | 50 | 48 | 40 |
| 18 | – | – | CC(C)c1n[nH]c2c(NCc3ccc(-c4ccccn4)cc3)nc(SCCNC(N)=O)nc12 | 198 | 240 | 136 |
| 3 | – | – | CC(C)c1n[nH]c2c(NCc3ccc(-c4ccccn4)cc3)nc(SC(C)C(C)O)nc12 (configuration not stated) | 141 | 190 | 160 |
| 27 | – | – | CC(C)c1n[nH]c2c(NCc3ccc(-c4ccccn4)cc3)nc(SCC(N)=O)nc12 | 163 | 192 | 197 |
| 19 | – | – | CC(C)c1n[nH]c2c(NCc3ccc(-c4ccccn4)cc3)nc(SCCC(N)=O)nc12 | 84 | 120 | 81 |
| 30 | – | – | CC(C)c1n[nH]c2c(NCc3ccc(-c4ccccn4)cc3)nc(SCCNC(=N)N)nc12 | 812 | 390 | 390 |
| 30 | – | – | CC(C)c1n[nH]c2c(NCc3ccc(-c4ccccn4)cc3)nc(SCC(C)(C)O)nc12 | 610 | 507 | 477 |
| 11 | – | – | CC(C)c1n[nH]c2c(NCc3ccc(-c4ccccn4)cc3)nc(SC[C@H](O)CN)nc12 | 99 | 63 | 51 |
